Calb biofilm kill = mixture kills Candida albicans biofilm cells. C. albicans biofilm persisters + clotrimazole, fluorescence viability; primary screen in compound mixtures of four per well. inhibition, % at 7.6 µM. 0.02% of 120,000 active. AID 1242;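 active means inhibition above 30.3% in the primary screen of four-compound pools, then above 30% when the compound was retested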;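 further: compounds exposed to preformed 24 h biofilms for 48 h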
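Incubation: 24 h biofilm formation, then 48 h compound exposure, 37 °C | Material: C. albicans biofilms | Buffer or medium: RPMI/MOPS medium, pH 7.0 | Measured by: 2-h Alamar Blue fluorescence, 535/590 nm excitation/emission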
Pf gamet viab = kills late stage P. falciparum gametocytes. P. falciparum stage V gametocytes, ATP luminescence, 24 h. inhibition, % at 10.9 µM. 0.065% of 150,000 active. AID 743093;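 active means inhibition above the mean plus 3 SD of compounds within the control limits, set per campaign, cut at about 38% in these data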
ROMK mod = modulates human ROMK potassium channel activity | P48048 | Tet-inducible ROMK, thallium flux fluorescence; actives lie on both sides | B-score at 10 µM | 2% of 130,000 active;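 active means signal ratio slope over the read window, or its plate-corrected B-score, at least 3 SD from the plate mean, either direction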;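 further: B-score of the F/F0 ratio slope over 7 to 12 s after thallium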
Target sequence (P48048 whole entry, looked up): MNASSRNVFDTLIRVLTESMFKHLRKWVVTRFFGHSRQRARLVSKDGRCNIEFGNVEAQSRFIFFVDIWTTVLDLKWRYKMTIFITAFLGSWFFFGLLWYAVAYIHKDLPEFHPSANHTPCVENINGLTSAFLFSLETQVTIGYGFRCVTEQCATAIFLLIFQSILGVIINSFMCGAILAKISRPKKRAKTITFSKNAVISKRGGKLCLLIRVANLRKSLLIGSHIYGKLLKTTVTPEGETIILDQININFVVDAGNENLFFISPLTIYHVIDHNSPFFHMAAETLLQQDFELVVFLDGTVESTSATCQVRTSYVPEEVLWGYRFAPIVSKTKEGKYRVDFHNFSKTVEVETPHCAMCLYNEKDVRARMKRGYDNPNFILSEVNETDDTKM
Hits are given with their value; - = inactive; . = not tested or not shown. This excerpt belongs to a sample that is enriched for hits.

SMILES	Calb biofilm kill	Pf gamet viab	ROMK mod
CCCCN(CCCC)C(=S)NC(=O)c1ccccc1Cl	-	-	2.7
C=CCOc1ccccc1/C=N/NC(=O)Cc1ccc(C)cc1	.	-	.
CC(=O)c1c(N2CCCC2)[nH]c(-c2ccccc2)nc1=S	.	-	4.8
Cc1snc(S(=O)(=O)/C(C#N)=N\Nc2ccccc2)c1C#N	.	.	-
O=C1NC(=S)S/C1=C\c1ccc(SCc2ccco2)o1	-	.	-2.8
CCOC(=O)CC1CCCCN1Cc1cn(C)nc1-c1ccc2c(c1)OCCO2 (centres undefined)	-	42	-
COC(=O)/C=c1/s/c(=C(/C#N)C(=O)N2CCOCC2)n(-c2ccccc2)c1=O	.	.	-
Cc1nnc(N/N=C/C(C)c2ccccc2)[nH]c1=O (centres undefined)	-	-	.
Cc1cc(C(C)(C)C)c(OC(=O)[C@@H]2OC(c3ccccc3)=C[C@H]2c2ccccc2)c(C(C)(C)C)c1	.	-	.
O=C1OCC2=C1C(c1ccc(F)cc1)c1cc3c(cc1N2)OCO3 (centres undefined)	-	-	2.8
COC(=O)/C(=C\Nc1ccc(Oc2ccc(F)cc2F)nc1)NC(=O)c1ccccc1	-	-	.
O=[N+]([O-])c1ccc(O)c2ncccc12	32	.	.
O=C(NC1CCCCC1)C(c1ccccc1)N(Cc1ccc2c(c1)OCO2)C(=O)c1cnsn1 (centres undefined)	-	.	-2.4
O=C(OCC#CCSc1nnc(-c2cccc3ccccc23)o1)c1cccs1	.	-	-
Cc1ccc(-c2nc(N3CCOCC3)sc2C(=O)N2CCCCC2)cc1	-	-	.
Cc1ccc(Cn2c(SCC(=O)NCC3CCCO3)nc3c2c(=O)n(C)c(=O)n3C)cc1 (centres undefined)	-	-	-
CCc1ccc(-c2nc(CSCC(=O)N3CCN(c4ccccn4)CC3)c(C)o2)cc1	.	-	-
CN(Cc1ccco1)c1ncnc2ccc(-c3ccccc3Cl)cc12	.	-	.
Cc1ccc(C(=O)c2no[n+]([O-])c2C(=O)c2ccc(C)cc2)cc1	-	-	-5.1
CCOC(=O)[C@H]1[C@H]2COc3ccccc3[C@@H]2N2C(=O)c3ccccc3NC(=O)[C@@]12C	.	-	.
COc1ccccc1NC(=O)c1ccc(NS(=O)(=O)c2ccc(F)c(F)c2F)cc1	-	-	-
COC(=O)c1cc(NC(=O)c2ccccc2F)cc(C(=O)OC)c1	-	-	-
CC(=O)c1c(N2CCOCC2)[nH]c(-c2ccccc2)nc1=S	-	-	-
CCC(C)(C)c1ccc(OCCCC[n+]2ccc(C)cc2)c(C(C)(C)CC)c1	-	-	-5.9
CC(=O)c1c(N2CCN(Cc3ccccc3)CC2)[nH]c(-c2ccccc2)nc1=S	.	-	7.5
SMILES	Calb biofilm kill	Pf gamet viab	ROMK mod
Fc1ccccc1COc1ccc(Br)cc1CNCc1ccncc1	.	.	-
COc1ccc(OC)c2c(C)cc(N3CCN(C(=O)c4ccc(F)cc4)CC3)nc12	.	-	.
Cc1cc(=O)oc2cc(N3C(=O)CC(Cc4ccccc4)C3=O)ccc12 (centres undefined)	-	-	-
CCOc1ccc(-c2[nH]ncc2Oc2ccccc2OC)c(O)c1	.	.	-
CS(=O)(=O)N1CCC(C(=O)Nc2ccc(F)cc2)CC1	.	-	.
COc1ccc(-c2nnc(Nc3nc4c(OC)cccc4s3)o2)c(OC)c1	.	.	7.3
CCCN(Cc1ccccc1)C(=S)NC(=O)c1ccccc1[N+](=O)[O-]	-	-	4.5
CC(C)n1cc(NC(=O)c2cc(-c3ccccc3)on2)cn1	.	-	5.8
Cc1[nH]n(-c2ccccc2)c(=O)c1N=Nc1nccs1	.	-	13
CN(Cc1ccccc1)c1ncnc2ccc(Br)cc12	.	.	-4.7
C[C@@]12C(=O)N(Cc3ccccc3)CC(=O)N1[C@H](/C=C/c1ccccc1)[C@@H]1C(=O)N(c3ccccc3)C(=O)[C@@H]12	.	-	.
CC1Cc2ccccc2N1C(=O)C1CCCN(S(=O)(=O)c2cccc3nsnc23)C1 (centres undefined)	.	-	-3.1
O=C1C=C(c2ccc(F)cc2OCc2ccccc2)C[C@@H](c2ccc(Cl)cc2)C1	.	-	.
Cc1ccc2cc(/C=C3\N=C(c4ccccc4)OC3=O)c(N3CCOCC3)nc2c1	.	.	-5.9
Cc1cccc(C(=O)NC(=S)N2CCc3ccccc3C2)c1	-	-	9.1
C=CCn1c(Cc2cccs2)nnc1SC/C=C/c1ccccc1	.	-	-
Cc1cc(C)cc(C(=O)N(c2ccccn2)C(C)c2ccco2)c1 (centres undefined)	.	-	-
Nc1c([N+](=O)[O-])c(=O)oc2ccccc12	-	-	-
CCOC(=O)C1CCCN(Cc2c(C(=O)N3CCCCC3)nc3c(C)cccn23)C1 (centres undefined)	-	-	-
C#CCOc1ccc2c3c(c(=O)oc2c1)CCCC3	.	-	.
Cc1cc(SCC(=O)N/N=C/c2ccc(O)c(O)c2O)c(C)cc1Br	.	39	-
CCN(CC)S(=O)(=O)c1ccc(Cl)c(OC)c1	.	.	-
CCCC(=O)N1CCN(c2ccc([N+](=O)[O-])c(NC(C)c3ccccc3)c2)CC1 (centres undefined)	.	-	-5.3
COC(=O)N/N=C/c1ccc(OS(=O)(=O)c2ccc(C)cc2)c(OC)c1	-	-	-
Cc1ccc(C(O)CSc2nnc(-c3ccc4ccccc4c3)n2C)cc1 (centres undefined)	-	-	.
SMILES	Calb biofilm kill	Pf gamet viab	ROMK mod
O=C(Nc1cccnc1)c1cc(-c2ccccc2)on1	-	.	3.5
CC(=O)c1c(N)[nH]c(-c2ccccc2)nc1=S	.	.	4.4
O=C(O)c1ccc(OCCN2CCCC2=O)cc1	.	-	.
CC(C)(CO)CNC(=O)c1ccc(OC2CCN(C(=O)C3CC3)CC2)cc1	-	.	-
Cc1nn(-c2ccccc2)c(N2CCCC2)c1/C=C1\N=C(c2ccccc2)OC1=O	-	-	-
CCCCCCCCCCCCCCCC[n+]1cccc2ccccc21	-	-	.
CCc1ccc(OCC(O)CNC(C)(C)C)cc1 (centres undefined)	.	-	-
CC1CCN(S(=O)(=O)c2ccc(N=NC3=C(O)CC(C)(C)CC3=O)cc2)CC1	-	44	-
CC(C)N1CCN(Cc2ccccc2-c2ccco2)CC1CCO (centres undefined)	-	-	-
Cc1cc2c(cc1C)C(c1cccc([N+](=O)[O-])c1)CC(=O)N2 (centres undefined)	-	51	.
O=C1CCCc2nc3c(cc21)C(O)Oc1c-3ccc2ccccc12 (centres undefined)	-	-	-
O=C(C[n+]1cc(-c2ccccc2)n2c1CCC2)Nc1nc(-c2ccccc2)cs1	-	-	-
S=C(c1ccc(-c2ccc(Br)cc2)o1)N1CCCCC1	-	-	-
O=C1c2ccccc2NC(c2ccc(-c3cccc(F)c3)o2)N1O (centres undefined)	.	-	.
COc1ccc(-c2nc(C=O)cs2)cc1	-	-	.
CCOC(=O)c1ccc(-c2ccc(C3Nc4ccccc4C(=O)N3O)o2)cc1 (centres undefined)	-	-	-3.8
COc1ccc(C2=NN(c3ccccc3)C(c3cn(CCC(=O)O)nc3-c3ccccc3)C2)cc1 (centres undefined)	-	.	-
COc1ccc(C2C(C(=O)c3ccccc3)N3c4ccccc4C=CC3C2[N+](=O)[O-])cc1 (centres undefined)	-	.	-3.7
C[C@H](CO)N1C[C@H](C)[C@@H](CN(C)S(=O)(=O)c2cccs2)Oc2c(NC(=O)C3CC3)cccc2C1=O	.	-	.
Fc1cccc2sc(Nc3nnc(-c4ccccc4)o3)nc12	.	-	7
C=CCSc1nsc(NC(=O)Nc2ccc(F)cc2)n1	.	-	.
COc1ccc(N2C(=O)[C@@H]3[C@H](C2=O)[C@H](C(C)=O)N2c4ccccc4C=C[C@@H]32)cc1	-	-	.
O=C(NCCc1ccccc1)N1c2ccccc2Sc2ccccc21	.	.	1.8
CC(C)CC(=O)NC(=S)Nc1ccc(S(=O)(=O)N2CCCC2)cc1	-	-	-
O=C(CSc1nc2ccccc2o1)c1cc2ccccc2oc1=O	.	-	.

Bioassay records (PubChem BioAssay)
